Reference: ChEMBL document CHEMBL2169850, “3,6-bis(3-alkylguanidino)acridines as DNA-intercalating antitumor agents” (Eur J Med Chem, 2012)
Active and inactive are the calls of the source. The calls are words filed in the database; no cut-off is given here.

How the values were obtained:
HL-60 [1] = assay: Cell cycle arrest in human HL60 cells assessed as accumulation at G2/M phase at 5 uM incubated for 72 hrs by flow cytometry (reference value: 12.68 +/- 3.21%); type: functional
HL-60 [2] = assay: Induction of necrosis in human HL60 cells at 5 to 25 uM incubated for 48 hrs by AnnexinV/propidium iodide staining method; type: functional, cell-based
Summary of the method: (§1)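 HL-60 cells (1.5 × 10^5) were exposed to compound, then stained 10 min with Annexin V-FITC in HEPES/CaCl2/NaCl binding buffer. Cells were washed, briefly stained with propidium iodide and analysed by flow cytometry for apoptotic and necrotic fractions. Mean ± SD of at least three independent experiments.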

Nucleic Acid [3] = assay: Binding affinity to calf thymus DNA assessed as melting temperature at 12.4 uM by thermal denaturation study; type: nucleic-acid assay; conditions: Bos taurus
HL-60 [4] = assay: Induction of apoptosis in human HL60 cells at 5 to 25 uM incubated for 48 hrs by AnnexinV/propidium iodide staining method; type: functional, cell-based
Summary of the method: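 HL-60 cells (1.5 × 10^5) were treated at 5–25 µM for 24, 48 or 72 h and harvested. They were stained with Annexin V-FITC for 10 min in HEPES/CaCl2/NaCl binding buffer, washed, briefly stained with PI (1 mg/mL) and analysed by flow cytometry for apoptosis and necrosis. Mean ± SD, n ≥ 3.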

HL-60 [5] = assay: Cell cycle arrest in human HL60 cells assessed as accumulation at G2/M phase at 25 uM incubated for 24 hrs by flow cytometry (reference value: 19.62 +/- 0.96%); type: functional
HL-60 [6] = assay: Antiproliferative activity against human HL60 cells assessed as cell number at 15 uM incubated for 72 hrs by Coulter counting method; type: functional
Summary of the method: (§2)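 HL-60 cells in RPMI with 10% heat-inactivated FCS, antibiotics and amphotericin, 37 °C, 5% CO2, seeded in 60 mm dishes. Compound added at 5, 15 or 25 µM for 24, 48 or 72 h. Absolute cell counts taken by Coulter counter and expressed as percentage of untreated control. Mean ± SD of at least three independent experiments; one-way ANOVA with Tukey test, p < 0.05.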

HL-60 [7] = assay: Antiproliferative activity against human HL60 cells assessed as cell number at 5 uM incubated for 48 hrs by Coulter counting method; type: functional; summary of the method: as §2
HL-60 [8] = assay: Antiproliferative activity against human HL60 cells assessed as cell number at 15 uM incubated for 24 hrs by Coulter counting method; type: functional; summary of the method: as §2
HL-60 [9] = assay: Drug uptake in human HL60 cells with necrotic morphology at 50 uM incubated for 18 hrs by fluorescence microscopy; type: ADME, cell-based; conditions: hl-60, 18 h
Summary of the method: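 HL-60 cells were treated with 50 µM compound for 18 h, washed with PBS, resuspended in HBSS and mounted as native slides. Cells were imaged by inverted fluorescence microscopy at 40×, with excitation 360/40 and emission 470/40. The fluorescence channel was merged with brightfield images.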

HL-60 [10] = assay: Cell cycle arrest in human HL60 cells assessed as accumulation at S phase at 5 uM incubated for 48 hrs by flow cytometry (reference value: 45.29 +/- 1.23%); type: functional
Nucleic Acid [11] = assay: Binding affinity to calf thymus DNA at 11 to 58 uM by LD spectroscopy; type: nucleic-acid assay; conditions: Bos taurus
Summary of the method: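 Flow LD spectra were recorded in a Couette cell (1 mm path) from 210 to 550 nm at 25 °C in 10 mM Tris. ctDNA was modified by compound at 11–58 × 10^-6 M.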

HL-60 [12] = assay: Cell cycle arrest in human HL60 cells assessed as accumulation at G1 phase at 25 uM incubated for 72 hrs by flow cytometry (reference value: 47.02 +/- 6.19%); type: functional
HL-60 [13] = assay: Cell cycle arrest in human HL60 cells assessed as accumulation at S phase at 15 uM incubated for 72 hrs by flow cytometry (reference value: 40.30 +/- 3.15%); type: functional
HL-60 [14] = assay: Cell cycle arrest in human HL60 cells assessed as accumulation at G2/M phase at 15 uM incubated for 24 hrs by flow cytometry (reference value: 19.62 +/- 0.96%); type: functional
HL-60 [15] = assay: Antiproliferative activity against human HL60 cells assessed as cell number at 25 uM incubated for 72 hrs by Coulter counting method; type: functional; summary of the method: as §2
HL-60 [16] = assay: Cell cycle arrest in human HL60 cells assessed as accumulation at G1 phase at 15 uM incubated for 72 hrs by flow cytometry (reference value: 47.02 +/- 6.19%); type: functional
HL-60 [17] = assay: Cell cycle arrest in human HL60 cells assessed as accumulation at S phase at 5 uM incubated for 24 hrs by flow cytometry (reference value: 44.41 +/- 0.77%); type: functional
HL-60 [18] = assay: Induction of caspase-3 activation in human HL60 cells at 5 to 25 uM incubated for 24 to 72 hrs by FACS assay; type: functional, cell-based
Summary of the method: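 HL-60 cells (RPMI with 10% heat-inactivated FCS, 37 °C, 5% CO2) were seeded in dishes and treated 24, 48 or 72 h. Cells were fixed and permeabilized 20 min on ice, then stained 30 min at RT with FITC anti-active caspase-3 antibody. Read-out was the percentage of positive cells by flow cytometry. Mean ± SD of at least three independent experiments; ANOVA with Tukey.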

HL-60 [19] = assay: Cell cycle arrest in human HL60 cells assessed as accumulation at G1 phase at 25 uM incubated for 48 hrs by flow cytometry (reference value: 38.29 +/- 0.22%); type: functional
HL-60 [20] = assay: Antiproliferative activity against human HL60 cells assessed as cell number at 25 uM incubated for 48 hrs by Coulter counting method; type: functional; summary of the method: as §2
HL-60 [21] = assay: Induction of necrosis in human HL60 cells at 5 to 25 uM incubated for 72 hrs by AnnexinV/propidium iodide staining method; type: functional, cell-based; summary of the method: as §1
HL-60 [22] = assay: Cell cycle arrest in human HL60 cells assessed as accumulation at G1 phase at 5 uM incubated for 24 hrs by flow cytometry (reference value: 35.96 +/- 1.63%); type: functional
HL-60 [23] = assay: Cell cycle arrest in human HL60 cells assessed as accumulation at S phase at 15 uM incubated for 24 hrs by flow cytometry (reference value: 44.41 +/- 0.77%); type: functional
Nucleic Acid [24] = assay: Binding affinity to calf thymus DNA by spectrofluorimetric titration assay; type: nucleic-acid assay; conditions: Bos taurus
Summary of the method: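 Fluorescence titration at 25 °C in 0.01 M Tris, pH 7.4. Compound (9.58 × 10^-6 M) was titrated with ctDNA from 0 to 2.57 × 10^-4 M bp, excited at 384 nm, and emission recorded from 400 to 600 nm. K and n were obtained from McGhee–von Hippel fits of Scatchard data.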

Nucleic Acid [25] = assay: Binding affinity to calf thymus DNA assessed as hypochromacity at 12.8 uM by UV-visible absorption spectroscopy; conditions: Bos taurus
HL-60 [26] = assay: Cell cycle arrest in human HL60 cells assessed as accumulation at S phase at 25 uM incubated for 24 hrs by flow cytometry (reference value: 44.41 +/- 0.77%); type: functional
Nucleic Acid [27] = assay: Binding affinity to calf thymus DNA increase in DNA viscosity at 12 to 60 uM by viscosimetric titration assay; type: nucleic-acid assay; conditions: Bos taurus
Summary of the method: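 Relative viscosity of ctDNA (3.11 × 10^-8 M) with compound at 12–60 × 10^-6 M was measured by automated microviscometry in a 1.6 mm capillary at 25 °C, in 10 mM Tris, pH 7.4. Solution density was also measured.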

`CCCCCCNC(=N)Nc1ccc2cc3ccc(NC(=N)NCCCCCC)cc3nc2c1.Cl.Cl.O` was tested, and the Activity (HL-60 [1]) was 7.47%, the Activity (HL-60 [2]) was “Active” and the Tm (Nucleic Acid [3]) was 89 °C. The Activity (HL-60 [4]) was “Active”, the Activity (HL-60 [5]) was 10.37% and the Activity (HL-60 [6]) was 33.13%. For the same compound, the Activity (HL-60 [7]) was 72.18%, the Activity (HL-60 [8]) was 74.49% and the Drug uptake (HL-60 [9]) was “Active”. The Activity (HL-60 [10]) was 43.54%, the Activity (Nucleic Acid [11]) was “Active” and the Activity (HL-60 [12]) was 73.59%. For the same compound, the Activity (HL-60 [13]) was 23.84%, the Activity (HL-60 [14]) was 11.65% and the Activity (HL-60 [15]) was 20.46%. The Activity (HL-60 [16]) was 70.31%, the Activity (HL-60 [17]) was 47.31% and the Activity (HL-60 [18]) was “Active”. The Activity (HL-60 [19]) was 65.72%, the Activity (HL-60 [20]) was 40.67% and the Activity (HL-60 [21]) was “Active”. The Activity (HL-60 [22]) was 36.31%, the Activity (HL-60 [23]) was 46.58% and the K (Nucleic Acid [24]) was 1.25 ×10⁵ /M. The Activity (Nucleic Acid [25]) was 42%, the Activity (HL-60 [26]) was 38.11% and the Activity (Nucleic Acid [27]) was “Active”.
`CCNC(=N)Nc1ccc2cc3ccc(NC(=N)NCC)cc3nc2c1.Cl.Cl.O` was tested, and the Activity (HL-60 [1]) was “inactive”, the Activity (HL-60 [2]) was “inactive” and the Tm (Nucleic Acid [3]) was 84 °C. The Activity (HL-60 [4]) was “inactive”, the Activity (HL-60 [5]) was “inactive” and the Activity (HL-60 [6]) was 84.97%. For the same compound, the Activity (HL-60 [7]) was 78.56%, the Activity (HL-60 [8]) was 78.95% and the Drug uptake (HL-60 [9]) was “Active”. The Activity (HL-60 [10]) was “inactive”, the Activity (Nucleic Acid [11]) was “Active” and the Activity (HL-60 [12]) was “inactive”. For the same compound, the Activity (HL-60 [13]) was “inactive”, the Activity (HL-60 [14]) was “inactive” and the Activity (HL-60 [15]) was 94.84%. The Activity (HL-60 [16]) was “inactive”, the Activity (HL-60 [17]) was “inactive” and the Activity (HL-60 [18]) was “inactive”. The Activity (HL-60 [19]) was “inactive”, the Activity (HL-60 [20]) was 86.85% and the Activity (HL-60 [21]) was “inactive”. The Activity (HL-60 [22]) was “inactive”, the Activity (HL-60 [23]) was “inactive” and the K (Nucleic Acid [24]) was 5.26 ×10⁵ /M. For the same compound, the Activity (Nucleic Acid [25]) was 23%, the Activity (HL-60 [26]) was “inactive” and the Activity (Nucleic Acid [27]) was “Active”.
